Source: ChEMBL document CHEMBL3286255, “Rational design and synthesis of novel thiazolidin-4-ones as non-nucleoside HIV-1 reverse transcriptase inhibitors” (Bioorg Med Chem, 2014)

Experiments:
[1] = system: Human immunodeficiency virus 1; assay: Antiviral activity against R5 tropic Human immunodeficiency virus 1 ADA5 subtype B infected in human TZM-bl cells assessed as reduction in virus-induced cytopathic effect after 48 hrs by luminescence assay; assay type: functional, organism-based
Summary of the method: (§1)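 TZM-bl cells (HeLa-derived; CD4, CXCR4, CCR5; LTR-driven luciferase) seeded 1×10^4/well, left overnight at 37 °C, 5% CO2, then infected with 400 TCID50 virus for 2 h. Serial compound dilutions added in duplicate, only at levels giving >50% viability. […] Mean of two independent assays; nevirapine as positive control.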

[2] = system: Human immunodeficiency virus; assay: Inhibition of HIV reverse transcriptase at 100 ug/ml after 1 hr by ELISA relative to control
Summary of the method: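 Kit ELISA for HIV RT. Template/primer, biotin- and DIG-labelled dNTPs and RT enzyme in lysis buffer incubated 1 h at 37 °C. Product captured on streptavidin, detected with anti-DIG-peroxidase and ABTS substrate, and read at 405 nm. Percent inhibition calculated against a no-inhibitor sample.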

[3] = system: Human immunodeficiency virus 1; assay: Antiviral activity against X4 tropic Human immunodeficiency virus 1 3B subtype B infected in human TZM-bl cells assessed as reduction in virus-induced cytopathic effect after 48 hrs by luminescence assay; assay type: functional, organism-based; summary of the method: as §1
[4] = Selectivity index, ratio of CC50 for human TZM-bl cells to EC50 for R5 tropic Human immunodeficiency virus 1 ADA5 subtype B; assay type: toxicity, cell-based; conditions: read-out: Ratio CC50/EC50
[5] = Cytotoxicity against human TZM-bl cells after 48 hrs by MTT assay; assay type: cell-based
Summary of the method: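 TZM-bl cells seeded 1×10^4/well and left overnight at 37 °C, 5% CO2. Medium then replaced with a two-fold dilution series of compound in quadruplicate. […] Mean of three independent assays.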

[6] = Selectivity index, ratio of CC50 for human TZM-bl cells to EC50 for X4 tropic Human immunodeficiency virus 1 UG070 subtype D; assay type: toxicity, cell-based; conditions: read-out: Ratio CC50/EC50
[7] = system: Human immunodeficiency virus 1; assay: Antiviral activity against R5 tropic Human immunodeficiency virus 1 VB59 subtype C infected in human TZM-bl cells assessed as reduction in virus-induced cytopathic effect after 48 hrs by luminescence assay; assay type: functional, organism-based; summary of the method: as §1
[8] = Selectivity index, ratio of CC50 for human TZM-bl cells to EC50 for X4 tropic Human immunodeficiency virus 1 3B subtype B; assay type: toxicity, cell-based; conditions: read-out: Ratio CC50/EC50
[9] = system: Human immunodeficiency virus 1; assay: Antiviral activity against X4 tropic Human immunodeficiency virus 1 UG070 subtype D infected in human TZM-bl cells assessed as reduction in virus-induced cytopathic effect after 48 hrs by luminescence assay; assay type: functional, organism-based; summary of the method: as §1
[10] = Selectivity index, ratio of CC50 for human TZM-bl cells to EC50 for R5 tropic Human immunodeficiency virus 1 VB59 subtype C; assay type: toxicity, cell-based; conditions: read-out: Ratio CC50/EC50
[11] = Human immunodeficiency virus 1, ADA5 subtype B, TZM-bl, 48 h, read-out: EC50
[12] = Human immunodeficiency virus 1, 3B subtype B, TZM-bl, 48 h, read-out: EC50
[13] = Human immunodeficiency virus 1, VB59 subtype C, TZM-bl, 48 h, read-out: EC50
[14] = Human immunodeficiency virus 1, UG070 subtype D, TZM-bl, 48 h, read-out: EC50

Row | Structure (SMILES) | EC50 [1, 11] [µM] | inhibition [2] [%] | EC50 ([3]; tzm-bl) | EC50 [3, 12] [µM] | EC50 [7, 13] [µM] | EC50 [9, 14] [µM] | EC50 ([7]; tzm-bl) | EC50 ([9]; tzm-bl) | EC50 ([1]; tzm-bl) | selectivity ratio [4] | CC50 at 48 h [5] [µM] | selectivity ratio [6] | selectivity ratio [8] | selectivity ratio [10]
1 | Cc1cc(N2C(=O)CSC2c2ccc(C#N)cc2)nc(C)c1Br (configuration not stated) | 39.1 | 37.5 | Not Active |  |  |  |  |  |  | 1.11 | 43.8 |  |  | 
2 | Cc1cc(N2C(=O)CSC2c2ccc(C#N)cc2)no1 (configuration not stated) | 81.1 | 27.6 |  | 88.7 | 68.7 |  |  |  |  | 1.72 | 140 |  | 1.57 | 2.04
3 | Cc1cc(C)nc(N2C(=O)CSC2c2ccc(C#N)cc2)n1 (configuration not stated) | 99.3 | 41.5 |  | 115 |  |  | Not Active | Not Active |  | 1.13 | 113 |  | 0.97 | 
4 | O=C(NN1C(=O)CSC1c1c(Cl)cccc1Cl)c1ccncc1 (configuration not stated) | 9.72 | 18.9 |  | 36.7 | 26.3 |  |  | Not Active |  | 17.5 | 170 |  | 4.64 | 6.47
5 | Cc1ccnc(N2C(=O)CSC2c2ccc(C#N)cc2)n1 (configuration not stated) | 55 | 43.5 |  | 85.7 |  |  | Not Active | Not Active |  | 2.2 | 121 |  | 1.41 | 
6 | Cc1cccc(C)c1C1SCC(=O)N1NC(=O)c1ccncc1 (configuration not stated) | 18.9 | 14.2 |  | 29.4 |  | 38.8 | Not Active |  |  | 2.29 | 43.4 | 1.11 | 1.47 | 
7 | O=C1CSC(c2c(F)cccc2F)N1c1ncnc2[nH]cnc12 (configuration not stated) | 27.8 | 70.4 |  | 36.3 | 38.6 | 56.5 |  |  |  | 1.45 | 40.5 | 0.71 | 1.11 | 1.05
8 | N#Cc1ccc(NN2C(=O)CSC2c2c(Cl)cccc2Cl)cc1 (configuration not stated) | 5.42 | 22.2 |  | 30.3 | 25.7 | 36.9 |  |  |  | 12 | 65.3 | 1.76 | 2.14 | 2.54
9 | Cc1ccc(S(=O)(=O)NN2C(=O)CSC2c2c(F)cccc2Cl)cc1 (configuration not stated) | 64.6 | 56.3 |  | 63.1 | 81.6 | 72.4 |  |  |  | 2.1 | 136 | 1.87 | 2.15 | 1.66
10 | N#Cc1ccc(NN2C(=O)CSC2c2c(F)cccc2F)cc1 (configuration not stated) | 26.6 | 34.5 |  | 42.6 | 48.9 | 56.9 |  |  |  | 1.58 | 42.2 | 0.74 | 1 | 0.86
11 | O=C1CSC(c2c(F)cccc2F)N1Nc1ccccn1 (configuration not stated) | 16.2 | 64.7 |  | 17.3 | 16.8 | 24.4 |  |  |  | 5.56 | 90.1 | 3.69 | 5.19 | 5.36
12 | O=C(NN1C(=O)CSC1c1c(F)cccc1Cl)c1ccncc1 (configuration not stated) |  | 81.7 | Not Active |  |  |  |  |  | Not Active |  | 105 |  |  | 
13 | O=C1CSC(c2c(Cl)cccc2Cl)N1c1ncnc2[nH]cnc12 (configuration not stated) | 11.7 | 50.2 |  | 11.8 |  |  |  |  |  | 1.11 | 13.1 |  | 1.1 | 
14 | COc1cc(OC)nc(N2C(=O)CSC2c2ccc(C#N)cc2)n1 (configuration not stated) | 57 | 12.2 |  | 68 |  |  | Not Active | Not Active |  | 1.51 | 86.5 |  | 1.27 | 
15 | COc1cccc(OC)c1C1SCC(=O)N1c1cc(C)on1 (configuration not stated) |  | 62.2 |  | 11.3 | 20.2 | 18.4 |  |  | Not Active |  | 125 | 6.77 | 11 | 6.18
16 | N#Cc1ccc(NN2C(=O)CSC2c2c(F)cccc2Cl)cc1 (configuration not stated) | 16.2 | 26.3 |  | 33.5 | 35 | 49.6 |  |  |  | 4.7 | 76.5 | 1.54 | 2.27 | 2.18
17 | Cc1cc(C)nc(N2C(=O)CSC2c2ccc(C#N)cc2)c1 (configuration not stated) | 26.4 | 37.9 |  | 40.4 | 46.5 | 51.1 |  |  |  | 5.62 | 148 | 2.9 | 3.66 | 3.18
18 | N#Cc1ccc(C2SCC(=O)N2c2ccc(C#N)cc2)cc1 (configuration not stated) | 61.2 |  |  | 67.8 | 55.7 | 63.4 |  |  |  | 1.22 | 75 | 1.18 | 1.1 | 1.34
19 | Cc1cc(N2C(=O)CSC2c2c(Cl)cccc2[N+](=O)[O-])nc(C)c1Br (configuration not stated) |  | 77.8 |  |  |  |  |  |  |  |  |  |  |  | 

Second part, led by results:

Row | EC50 [1, 11] [µM] | inhibition [2] [%] | EC50 ([3]; tzm-bl) | EC50 [3, 12] [µM] | EC50 [7, 13] [µM] | EC50 [9, 14] [µM] | EC50 ([7]; tzm-bl) | EC50 ([9]; tzm-bl) | EC50 ([1]; tzm-bl) | Structure (SMILES) | selectivity ratio [4] | CC50 at 48 h [5] [µM] | selectivity ratio [6] | selectivity ratio [8] | selectivity ratio [10]
20 | 3.79 | 97.5 |  | 2.1 | 5.31 | 4.66 |  |  |  | O=C1CSC(c2c(F)cccc2Cl)N1Nc1ccccn1 (configuration not stated) | 40.2 | 153 | 32.7 | 72.7 | 28.7
21 | 1.51 | 85.5 |  | 2.22 | 2.48 | 2.36 |  |  |  | COc1cccc(OC)c1C1SCC(=O)N1c1cc(C)c(Br)c(C)n1 (configuration not stated) | 56.8 | 85.8 | 36.3 | 38.6 | 34.6
22 | 4.55 | 57.9 |  | 29.4 |  |  | Not Active | Not Active |  | Cc1ccc(S(=O)(=O)NN2C(=O)CSC2c2c(Cl)cccc2Cl)cc1 (configuration not stated) | 16.6 | 75.7 |  | 2.57 | 
23 | 0.7 | 81.8 |  | 0.35 | 0.77 | 0.5 |  |  |  | Cc1cc(N2C(=O)CSC2c2c(F)cccc2F)nc(C)c1Br (configuration not stated) | 95.9 | 67.1 | 134 | 192 | 87.2
24 | 4.62 | 42 |  | 20.5 | < 7.13 | 7.13 |  |  |  | N#Cc1ccc(N2C(=O)CSC2c2c(Cl)cccc2Cl)nc1 (configuration not stated) | 13 | 60 | 8.4 | 2.92 | 8.4
25 | 0.08 | 91.5 |  | 0.02 | 0.08 | 0.08 |  |  |  | Cc1cc(C)nc(N2C(=O)CSC2c2c(Cl)cccc2[N+](=O)[O-])c1 (configuration not stated) | 1740 | 139 | 1690 | 6940 | 1690
26 | 1.85 | 97.4 |  | 0.99 | 1.7 | 1.17 |  |  |  | O=C1CSC(c2c(Cl)cccc2Cl)N1Nc1ccccn1 (configuration not stated) | 80.5 | 149 | 127 | 150 | 87.6
27 | 4.13 | 93.8 |  | 3.17 | 7.28 | 8.87 |  |  |  | COc1cc(OC)nc(N2C(=O)CSC2c2c(OC)cccc2OC)n1 (configuration not stated) | 37.8 | 156 | 17.6 | 49.3 | 21.5
28 | 0.31 | 82.9 |  | 0.25 | 0.48 | 0.53 |  |  |  | COc1cc(OC)nc(N2C(=O)CSC2c2c(F)cccc2F)n1 (configuration not stated) | 250 | 77.5 | 144 | 310 | 161
